Activity calls are given as the source filed them. The rule behind the calls is not given here.
Legend:
[1] = test system: Hemoglobin HbA (Homo sapiens), P69905+P68871 [E7V]; assay: (§1) Induction of R-state stabilization of Hb betaGlu6Val mutant in sickle disease patient purified HbS/HbA mixture assessed as change from baseline of partial pressure of O2 at which HbS is 50% saturated with O2 at 30 uM preincubated for 45 mins followed by oxygenation for 10 mins and subsequent deoxygenation by hemoximetry relative to control
Summary of the method: (§2)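 Oxygen equilibrium curves were run on a Hemox Analyzer using Hb purified from sickle disease blood (an HbA/HbS mixture) at 25 μM. Compound was tested at 30 μM, or at 500 μM where noted. The read-out was the % change from baseline in the pO2 at which HbS is 50% saturated (Δp50).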

Blood = assay: Half life in Sprague-Dawley rat blood at 7.2 to 120 mg/kg, po by LC-MS/MS analysis; type: ADME, organism-based; settings: in vivo
[2] = test system: Hemoglobin HbA (Homo sapiens), P69905+P68871 [E7V]; assay: Induction of R-state stabilization of Hb betaGlu6Val mutant in sickle cell disease transfused human whole blood assessed as change from baseline of partial pressure of O2 at which HbS is 50% saturated with O2 at 1 mM preincubated for 45 mins followed by 20 mins oxygenation/deoxygenation cycle by hemoximetry relative to control
Summary of the method: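 Whole blood from transfused SCD subjects, at 20% hematocrit (Hb 1 mM), was run with compound at 1 mM. Oxygen equilibrium curves were measured by hemoximetry. The value is the % change from baseline in the pO2 giving 50% O2 saturation (Δp50).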

Homo sapiens = species on record: Homo sapiens; assay: Induction of R-state stabilization of sickle cell Hb betaGlu6Val mutant purified from sickle cell patient assessed as inhibition of KH2PO4-induced polymerization by measuring change from baseline of delay time for onset of polymerization at 75 uM preincubated for 1 hr followed by deoxygenation for …; parameters: scale not given: the % may be the effect or the level left
Rattus norvegicus = assay: Dose normalized AUC (0 to infinity) in Sprague-Dawley rat at 7.2 to 120 mg/kg, po by LC-MS/MS analysis; type: ADME, organism-based; settings: in vivo
Summary of the method: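 Rat oral PK: AUC(0–∞) divided by the oral dose, expressed as (ng·h/mL)/(mg/kg).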

[3] = Ratio of drug level in Sprague-Dawley rat RBC to plasma at 7.2 to 120 mg/kg, po by LC-MS/MS analysis; type: ADME, organism-based; settings: red blood cells (RBC) / plasma
Cytochrome P450 3A4 [4] = target: T1, Cytochrome P450 3A4 (Homo sapiens, UniProt P08684); assay: Inhibition of CYP3A4 using in human liver microsomes using midazolam as substrate after 5 to 15 mins; type: ADME
T1 sequence (P08684 whole entry): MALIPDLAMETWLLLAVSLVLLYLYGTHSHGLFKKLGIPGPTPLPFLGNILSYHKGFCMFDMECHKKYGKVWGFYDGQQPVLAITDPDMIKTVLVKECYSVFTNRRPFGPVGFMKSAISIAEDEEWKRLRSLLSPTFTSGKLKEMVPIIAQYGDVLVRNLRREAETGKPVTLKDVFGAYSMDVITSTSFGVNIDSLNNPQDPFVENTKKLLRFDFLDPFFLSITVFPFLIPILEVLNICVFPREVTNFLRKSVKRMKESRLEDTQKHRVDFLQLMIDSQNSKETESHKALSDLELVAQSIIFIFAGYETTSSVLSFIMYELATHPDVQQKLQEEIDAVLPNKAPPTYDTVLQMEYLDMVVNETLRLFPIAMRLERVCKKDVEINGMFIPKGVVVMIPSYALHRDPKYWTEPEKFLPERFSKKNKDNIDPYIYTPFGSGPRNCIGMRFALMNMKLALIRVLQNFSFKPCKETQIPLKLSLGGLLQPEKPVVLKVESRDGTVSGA
Summary of the method: (§3)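 CYP3A4 inhibition was measured in pooled human liver microsomes using an isozyme-specific probe substrate: midazolam for line 1 and testosterone for line 2.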

[5] = Half life in monkey plasma; type: ADME, cell-free, Macaca mulatta; settings: rhesus monkey
[6] = Oral bioavailability in Sprague-Dawley rat at 7.2 to 120 mg/kg by LC-MS/MS analysis; type: ADME, organism-based; settings: in vivo
Cytochrome P450 3A4 [7] = target: T1, Cytochrome P450 3A4; assay: Time dependent inhibition of CYP3A4 using in human liver microsomes using testosterone as substrate; type: ADME
Cytochrome P450 3A4 [8] = target: T1, Cytochrome P450 3A4; assay: Inhibition of CYP3A4 using in human liver microsomes using testosterone as substrate after 5 to 15 mins; type: ADME; summary of the method: as §3
Cytochrome P450 3A4 [9] = target: T1, Cytochrome P450 3A4; assay: Time dependent inhibition of CYP3A4 using in human liver microsomes using midazolam as substrate; type: ADME
Cytochrome P450 2D6 = Cytochrome P450 2D6 (Homo sapiens, UniProt P10635); assay: Inhibition of CYP2D6 in human liver microsomes using bufuralol as substrate after 5 to 15 mins; type: ADME
Chain of Cytochrome P450 2D6 (P10635 whole entry): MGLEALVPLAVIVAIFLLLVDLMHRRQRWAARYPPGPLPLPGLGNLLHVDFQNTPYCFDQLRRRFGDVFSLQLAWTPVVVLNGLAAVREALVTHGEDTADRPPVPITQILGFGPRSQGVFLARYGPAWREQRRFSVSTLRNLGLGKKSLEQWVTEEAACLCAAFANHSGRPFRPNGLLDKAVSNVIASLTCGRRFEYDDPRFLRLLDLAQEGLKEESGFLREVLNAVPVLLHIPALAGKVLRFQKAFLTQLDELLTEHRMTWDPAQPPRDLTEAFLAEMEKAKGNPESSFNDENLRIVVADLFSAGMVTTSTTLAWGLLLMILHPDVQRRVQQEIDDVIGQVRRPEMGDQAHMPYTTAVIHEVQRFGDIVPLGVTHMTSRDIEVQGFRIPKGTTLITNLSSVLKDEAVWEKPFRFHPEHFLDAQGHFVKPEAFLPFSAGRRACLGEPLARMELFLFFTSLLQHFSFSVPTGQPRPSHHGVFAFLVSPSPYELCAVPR
Summary of the method: (§4)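 Pooled human liver microsomes were incubated with isozyme-specific probe substrates: S-mephenytoin for CYP2C19 and bufuralol for CYP2D6.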

[10] = Half life in dog plasma; type: ADME, cell-free, Canis lupus familiaris
[11] = test system: Hemoglobin HbA (Homo sapiens), P69905+P68871 [E7V]; assay: as §1, with “500” for “30”; summary of the method: as §2
Cytochrome P450 2C19 [12] = target: T2, Cytochrome P450 2C19 (Homo sapiens, UniProt P33261); assay: Inhibition of CYP2C19 in human liver microsomes using S-Mephentoin as substrate after 5 to 15 mins; type: ADME; summary of the method: as §4
T2 sequence (P33261 whole entry): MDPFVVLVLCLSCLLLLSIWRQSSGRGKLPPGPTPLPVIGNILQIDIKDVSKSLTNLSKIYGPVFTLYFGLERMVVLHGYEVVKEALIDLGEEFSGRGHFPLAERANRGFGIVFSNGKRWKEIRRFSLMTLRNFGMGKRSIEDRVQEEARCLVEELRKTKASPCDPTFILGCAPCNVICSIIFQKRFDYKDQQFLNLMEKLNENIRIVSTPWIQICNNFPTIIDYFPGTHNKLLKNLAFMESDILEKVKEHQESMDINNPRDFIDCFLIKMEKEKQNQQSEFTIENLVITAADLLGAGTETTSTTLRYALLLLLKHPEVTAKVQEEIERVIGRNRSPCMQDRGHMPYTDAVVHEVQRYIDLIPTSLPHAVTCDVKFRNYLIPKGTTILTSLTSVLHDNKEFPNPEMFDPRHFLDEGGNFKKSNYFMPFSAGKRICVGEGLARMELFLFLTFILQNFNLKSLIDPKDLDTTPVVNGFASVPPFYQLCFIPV

Cytochrome P450 2C19 [13] = target: T2, Cytochrome P450 2C19; assay: Time dependent inhibition of CYP2C19 in human liver microsomes using S-Mephentoin as substrate; type: ADME
[14] = Half life in dog blood; type: ADME, tissue-based, Canis lupus familiaris
[15] = Half life in Sprague-Dawley rat plasma at 7.2 to 120 mg/kg, po by LC-MS/MS analysis; type: ADME, organism-based
Cytochrome P450 2C9 = Cytochrome P450 2C9 (Homo sapiens, UniProt P11712); assay: Inhibition of CYP2C9 in human liver microsomes using tolbutamide as substrate after 5 to 15 mins
Chain of Cytochrome P450 2C9 (P11712 whole entry): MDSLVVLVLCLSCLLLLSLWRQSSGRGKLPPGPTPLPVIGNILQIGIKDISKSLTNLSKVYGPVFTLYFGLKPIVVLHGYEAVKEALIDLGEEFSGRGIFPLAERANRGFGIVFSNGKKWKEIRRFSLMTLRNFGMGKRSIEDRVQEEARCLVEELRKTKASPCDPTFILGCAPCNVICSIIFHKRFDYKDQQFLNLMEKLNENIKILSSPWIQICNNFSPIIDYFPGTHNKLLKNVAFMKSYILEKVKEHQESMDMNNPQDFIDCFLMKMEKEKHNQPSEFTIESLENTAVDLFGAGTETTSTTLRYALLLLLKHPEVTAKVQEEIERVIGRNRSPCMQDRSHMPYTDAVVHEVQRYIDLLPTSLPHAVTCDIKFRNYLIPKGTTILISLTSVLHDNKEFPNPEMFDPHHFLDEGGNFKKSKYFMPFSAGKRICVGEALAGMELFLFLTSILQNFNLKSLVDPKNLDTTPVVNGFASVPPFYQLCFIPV

[16] = Oral bioavailability in monkey; type: ADME, organism-based, Macaca mulatta; settings: rhesus monkey, in vivo
[17] = Oral bioavailability in dog; type: ADME, organism-based, Canis lupus familiaris; settings: in vivo
Cytochrome P450 2C8 = target: T3, Cytochrome P450 2C8 (Homo sapiens, UniProt P10632); assay: Inhibition of CYP2C8 in human liver microsomes using paclitaxel as substrate after 5 to 15 mins; type: ADME
T3 sequence (P10632 whole entry): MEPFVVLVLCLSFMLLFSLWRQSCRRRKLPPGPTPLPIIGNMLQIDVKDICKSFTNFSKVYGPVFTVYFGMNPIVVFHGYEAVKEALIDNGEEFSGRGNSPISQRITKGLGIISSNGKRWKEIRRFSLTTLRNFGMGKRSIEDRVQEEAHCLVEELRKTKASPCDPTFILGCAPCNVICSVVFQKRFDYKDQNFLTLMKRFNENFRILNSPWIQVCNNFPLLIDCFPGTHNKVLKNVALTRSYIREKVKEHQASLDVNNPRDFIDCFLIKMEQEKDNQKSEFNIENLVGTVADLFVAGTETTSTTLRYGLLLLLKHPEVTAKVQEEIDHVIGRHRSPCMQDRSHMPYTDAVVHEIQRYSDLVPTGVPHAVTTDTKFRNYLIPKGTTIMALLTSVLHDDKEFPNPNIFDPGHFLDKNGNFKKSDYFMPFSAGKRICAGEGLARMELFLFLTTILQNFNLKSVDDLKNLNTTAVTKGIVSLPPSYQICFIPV

Cytochrome P450 1A2 = target: T4, Cytochrome P450 1A2 (Homo sapiens, UniProt P05177); assay: Inhibition of CYP1A2 in human liver microsomes using phenacetin as substrate after 5 to 15 mins; type: ADME
T4 sequence (P05177 whole entry): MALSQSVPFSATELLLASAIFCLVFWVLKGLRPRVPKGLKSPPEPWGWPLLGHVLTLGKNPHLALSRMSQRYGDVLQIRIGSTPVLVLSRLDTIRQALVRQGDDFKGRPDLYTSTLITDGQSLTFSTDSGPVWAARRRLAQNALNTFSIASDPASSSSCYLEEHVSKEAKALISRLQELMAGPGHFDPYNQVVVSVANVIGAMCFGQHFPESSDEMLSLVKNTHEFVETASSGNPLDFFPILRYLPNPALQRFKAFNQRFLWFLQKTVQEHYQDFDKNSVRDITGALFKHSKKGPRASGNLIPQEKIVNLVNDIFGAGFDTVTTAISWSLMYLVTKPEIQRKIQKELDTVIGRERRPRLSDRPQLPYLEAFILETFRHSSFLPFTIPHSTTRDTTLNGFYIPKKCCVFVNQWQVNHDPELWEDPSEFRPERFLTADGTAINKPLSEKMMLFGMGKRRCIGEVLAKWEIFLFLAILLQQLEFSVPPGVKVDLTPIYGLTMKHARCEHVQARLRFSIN
Summary of the method: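 Pooled human liver microsomes incubated with phenacetin as the CYP1A2-specific probe substrate across a range of test-compound concentrations. IC50 derived from inhibition of probe metabolism.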

[18] = Half life in monkey blood; type: ADME, tissue-based, Macaca mulatta; settings: rhesus monkey
[19] = test system: Hemoglobin HbA (Homo sapiens), P69905+P68871 [E7V]; assay: as §1, with “100” for “30”, “20” for “oxygenation for 10”, “oxygenation/deoxygenation cycle” for “and subsequent deoxygenation”

| SMILES | Activity [1] [%] | t1/2 (Blood) [h] | Activity [2] [%] | Activity (Homo sapiens) [%] | AUC/dose (Rattus norvegicus) [ng·h/mL/mg/kg] | also measured |
| --- | --- | --- | --- | --- | --- | --- |
| CC(C)n1nccc1-c1ncccc1COc1cccc(F)c1C=O | 67.8 | 2.7 | 72.8 | 104 | 438 |  |
| COc1cc(C=O)c(OCc2cc(C#N)cn3ccnc23)cn1 | 3.5 |  |  |  |  |  |
| COc1cc(C=O)c(OCc2cccnc2-c2ccnn2C(C)C)cn1 | 66.2 | 2.7 | 66.9 | 115 | 20.6 | Kp [3]: 38 |
| COc1cncc(OCc2cccnc2-c2ccnn2C(C)C)c1C=O | 54.5 | 2.5 | 55 | 131 | 36.4 |  |
| CC(C)n1nccc1-c1ncccc1COc1cccc(O)c1C=O [VOXELOTOR] | 72.1 | 19.1 | 79.8 | 206 | 326806 | IC50 (Cytochrome P450 3A4 [4]): 81.9 µM; half-life [5]: 20 h; bioavailability [6]: 60%; TDI (Cytochrome P450 3A4 [7]): Not Active; IC50 (Cytochrome P450 3A4 [8]): 12.5 µM; TDI (Cytochrome P450 3A4 [9]): Not Active; IC50 (Cytochrome P450 2D6): 148 µM; half-life [10]: 20 h; Activity [11]: 2.6%; IC50 (Cytochrome P450 2C19 [12]): 20 µM; TDI (Cytochrome P450 2C19 [13]): Not Active; Kp [3]: 150; half-life [14]: 20 h; half-life [15]: 20 h; IC50 (Cytochrome P450 2C9): 8.5 µM; bioavailability [16]: 36%; bioavailability [17]: 37%; IC50 (Cytochrome P450 2C8): 7.9 µM; IC50 (Cytochrome P450 1A2): 58.6 µM; half-life [18]: 20 h |
| CC(C)n1nccc1-c1ncccc1COc1cncc(O)c1C=O | 70.5 | 8.1 | 72.5 | 167 | 10887 |  |
| COCCOc1cc(C=O)c(OCc2cccnc2-c2ccnn2C(C)C)cn1 | 55.9 | 1.5 | 68.9 | 77.8 | 1950 |  |
| COc1cc(C=O)c(OCc2cccnc2-c2[nH]ncc2C)cn1 | 51.7 |  | 43.1 | 64.5 |  |  |
| Cc1ccc(OCc2cccnc2-c2ccnn2C(C)C)c(C=O)n1 | 61.7 | 1.5 | 65.4 | 62.6 | 1710 |  |
| COc1cc(C=O)c(OCc2cc(-c3ccn[nH]3)cn3ccnc23)cn1 | 2.8 |  |  |  |  |  |
| COc1cc(C=O)c(OCc2cc(-c3nn[nH]n3)cn3ccnc23)cn1 | 21.1 |  |  |  |  |  |
| CC(C)n1nccc1-c1ncccc1COc1cnc(O)cc1C=O | 59.6 |  | 62.5 | 128 |  |  |
| COc1cc(C=O)c(OCc2cc(-c3cn[nH]c3)cn3ccnc23)cn1 | 28.2 |  |  |  |  |  |
| CC(C)n1nccc1-c1ncccc1COc1ccccc1C=O |  | 2.1 | 80.6 | 136 | 1059 |  |
| COc1cc(C=O)c(OCc2cccn3c(C)nnc23)cn1 | 42.2 |  |  |  |  |  |

Continued, in another order:

| Activity [1] [%] | t1/2 (Blood) [h] | Activity [2] [%] | Activity (Homo sapiens) [%] | AUC/dose (Rattus norvegicus) [ng·h/mL/mg/kg] | SMILES | also measured |
| --- | --- | --- | --- | --- | --- | --- |
| 32.7 |  |  |  |  | COc1cc(C=O)c(OCc2cccc3c2cnn3C)cn1 |  |
| 37.9 |  |  |  |  | COc1cc(C=O)c(OCc2cccn3cncc23)cn1 |  |
| 29.4 |  |  |  |  | COc1cc(C=O)c(OCc2cncc(-c3ccn(C)n3)c2)cn1 |  |
| 34 |  |  |  |  | COc1ccc(OCc2cccnc2)c(C=O)c1 | Activity [19]: Active |
| 17.1 |  |  |  |  | COc1cc(C=O)c(OCc2cnccc2-c2cn[nH]c2)cn1 |  |
| 43.2 |  |  |  |  | COc1cc(C=O)c(OCc2ccc3ccccc3n2)cn1 |  |
| 13.7 |  |  |  |  | COc1cc(C=O)c(OCc2ccc3ccncc3c2)cn1 |  |
